The values below come from ChEMBL document CHEMBL4477233, “Discovery of novel TAOK2 inhibitor scaffolds from high-throughput screening” (Bioorg Med Chem Lett, 2016).

SMILES strings stand for the structures. The source made the active and inactive calls. No cut-off for these calls is given here.

In the first assay the target is T1, Serine/threonine-protein kinase TAO2 (Rattus norvegicus) (UniProt Q9JLS3).
T1 sequence (whole entry): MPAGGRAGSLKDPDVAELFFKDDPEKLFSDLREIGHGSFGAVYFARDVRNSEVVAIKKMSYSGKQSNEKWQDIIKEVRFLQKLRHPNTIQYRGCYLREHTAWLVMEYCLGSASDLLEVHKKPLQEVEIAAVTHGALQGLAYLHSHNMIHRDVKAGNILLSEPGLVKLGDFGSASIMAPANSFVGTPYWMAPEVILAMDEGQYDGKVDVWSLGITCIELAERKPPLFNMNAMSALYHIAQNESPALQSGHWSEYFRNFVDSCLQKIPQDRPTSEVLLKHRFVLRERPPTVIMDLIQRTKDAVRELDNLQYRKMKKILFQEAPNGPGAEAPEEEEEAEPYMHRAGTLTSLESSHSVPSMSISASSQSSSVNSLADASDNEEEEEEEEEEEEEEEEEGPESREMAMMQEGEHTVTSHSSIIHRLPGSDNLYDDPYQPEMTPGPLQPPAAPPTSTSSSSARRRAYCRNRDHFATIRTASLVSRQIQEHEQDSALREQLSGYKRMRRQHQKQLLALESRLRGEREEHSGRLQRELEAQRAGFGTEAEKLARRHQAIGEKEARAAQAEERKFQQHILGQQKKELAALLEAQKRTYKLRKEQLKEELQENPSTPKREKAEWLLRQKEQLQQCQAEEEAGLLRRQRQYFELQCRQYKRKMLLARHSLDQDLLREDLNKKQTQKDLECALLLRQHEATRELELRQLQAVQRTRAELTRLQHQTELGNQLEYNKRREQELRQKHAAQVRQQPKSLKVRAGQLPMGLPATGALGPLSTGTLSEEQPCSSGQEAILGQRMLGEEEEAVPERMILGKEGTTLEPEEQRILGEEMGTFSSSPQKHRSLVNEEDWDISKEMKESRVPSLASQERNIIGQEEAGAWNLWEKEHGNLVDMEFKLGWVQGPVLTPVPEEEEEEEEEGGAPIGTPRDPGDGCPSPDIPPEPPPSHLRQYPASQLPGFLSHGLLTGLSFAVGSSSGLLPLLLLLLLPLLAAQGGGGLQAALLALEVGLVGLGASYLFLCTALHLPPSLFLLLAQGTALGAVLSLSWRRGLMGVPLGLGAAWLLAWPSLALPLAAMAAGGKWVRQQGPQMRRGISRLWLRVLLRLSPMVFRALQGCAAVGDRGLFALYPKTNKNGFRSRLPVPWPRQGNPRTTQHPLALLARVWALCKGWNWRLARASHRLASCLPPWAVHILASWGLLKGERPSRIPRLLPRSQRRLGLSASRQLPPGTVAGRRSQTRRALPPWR
Description: Binding affinity to rat TAOK2 (1 to 320 residues) expressed in Baculovirus/insect cell expression system assessed as change in melting temperature at 1 uM by SYPRO orange dye-based DSF analysis. The method, boiled down:
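Differential scanning fluorimetry: each compound's melting-temperature shift (ΔTm, °C) was measured on the kinase protein. Compounds giving a TAOK2 ΔTm above 0.5 °C were also run against p38 and ASK1. Selectivity (ΔΔTm) was taken as the TAOK2 ΔTm minus the p38 or ASK1 ΔTm.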
For `O=C(Nc1cccc(-c2nc3ccccc3c(=O)o2)c1)c1ccccc1Br`, the ΔTm is -0.6 °C.
The same measure, in the same setting: the figure for `COc1ccc(O)c(/C=C2/SC(=S)NC2=O)c1` is -0.2 °C; for `Cc1cccc(NC(=S)N/N=C/c2c[nH]c3ccccc23)c1` it is 0.5 °C.

In a further assay the target is T2, Serine/threonine-protein kinase TAO2 (Rattus norvegicus, UniProt Q9JLS3).
T2 sequence (Q9JLS3 whole entry): T1 sequence (whole entry)
Description: Inhibition of rat TAOK2 (1 to 320 residues) expressed in Baculovirus/insect cell expression system assessed as remaining activity using MBP as substrate and [32P]ATP measured after 10 mins by Kinase-Glo assay.
For the compound `CCC(=O)Nc1nc(C)c(-c2csc(Nc3ccc(N(CC)CC)cc3)n2)s1`, the half-inhibitory concentration (IC50) amounted to 2700 nM.
On the same count and under the same terms, the figure for `CCC(=O)Nc1nc(C)c(-c2csc(Nc3ccc([N+](=O)[O-])cc3)n2)s1` is 1000 nM; for `Cc1nc(N)sc1-c1csc(Nc2cccc(Cl)c2)n1` it is 3100 nM; for `Cc1nc(N)sc1-c1csc(Nc2cccc([N+](=O)[O-])c2)n1` it is 1700 nM.
Same read-out and setting: in the case of `CN1c2ccc(S(C)(=O)=O)cc2SC1NC(=O)c1ccc(C(=O)c2ccccc2)cc1` (stereo not drawn) it was 1000 nM; in that of `CN1c2ccc(S(C)(=O)=O)cc2SC1NC(=O)CC1CCC(Br)CC1` (stereo not drawn), 1400 nM; in that of `CCC(=O)Nc1nc(C)c(-c2csc(Nc3cc(Cl)ccc3C)n2)s1`, 1600 nM.
Consider `CC(=O)c1cccc(Nc2nc(-c3sc(N)nc3C)cs2)c1`, for which the IC50 was 1400 nM.
Still for that read-out and setting: the figure for `O=C(Nc1cccc(-c2nc3ccccc3c(=O)o2)c1)c1ccccc1Br` is 4000 nM; for `CC(=O)Nc1nc(C)c(-c2csc(Nc3ccccc3C)n2)s1` it is 1800 nM; for `Cc1nc(N)sc1-c1csc(Nc2ccc([N+](=O)[O-])cc2)n1` it is 1000 nM.
Regarding `Cc1cccc(Nc2nc(-c3sc(N)nc3C)cs2)c1`, the IC50 is 1700 nM.
On to `O=C(NCCSCc1ccccc1)c1ccc2c(=O)n(C3CCCCC3)c(=S)[nH]c2c1`, for which the IC50 was determined as 1900 nM.
Turning to `COc1ccc(O)c(/C=C2/SC(=S)NC2=O)c1`, the IC50 is 3000 nM.
`CC(=O)Nc1nc(C)c(-c2csc(Nc3ccc(O)cc3)n2)s1`: the IC50 was found to be 3800 nM.
With `CC(=O)Nc1nc(C)c(-c2csc(Nc3cccc([N+](=O)[O-])c3)n2)s1`, the IC50 is 10100 nM.
Take `COc1ccc(Cl)cc1Nc1nc(-c2sc(N)nc2C)cs1`: the IC50 fell in the range of 1000 to 1500 nM.
On to `COc1ccc(OC)c(Nc2nc(-c3sc(N)nc3C)cs2)c1`, for which the IC50 turned out to be 1000 nM.
Take `Cc1cccc(NC(=S)N/N=C/c2c[nH]c3ccccc23)c1`: the IC50 came out at 1000 nM.
Same read-out and setting: in the case of `CCC(=O)Nc1nc(C)c(-c2csc(Nc3ccc(NC(C)=O)cc3)n2)s1` it was 1900 nM; in that of `CCC(=O)Nc1nc(C)c(-c2csc(Nc3ccccc3OC)n2)s1`, 1400 nM.
Still for that read-out and setting: in the case of `O=C(NCC1COc2ccccc2O1)c1ccc2c(=O)n(Cc3ccco3)c(=S)[nH]c2c1` (stereo not drawn) it was 600 nM.
With `CN1c2ccc(S(C)(=O)=O)cc2SC1NC(=O)CCCOC1CCCCC1` (stereo not drawn), the IC50 came to 1900 nM.
The same measure, in the same setting: the figure for `CC(=O)Nc1nc(C)c(-c2csc(Nc3cccc(C(C)=O)c3)n2)s1` is 12000 nM; for `CN1c2ccc(S(C)(=O)=O)cc2SC1NC(=O)CCCc1ccccc1` (stereo not drawn) it is 1700 nM; for `COc1ccccc1Nc1nc(-c2sc(NC(C)=O)nc2C)cs1` it is 2100 nM.
The same measure, in the same setting: in the case of `CCN(CC)c1ccc(Nc2nc(-c3sc(NC(C)=O)nc3C)cs2)cc1` it was 1700 nM; in that of `COc1ccc(Cl)cc1Nc1nc(-c2sc(NC(C)=O)nc2C)cs1`, 1100 nM; in that of `Cc1nc(N)sc1-c1csc(Nc2cccc(O)c2)n1`, 1400 nM.
Consider `CCC(=O)Nc1nc(C)c(-c2csc(Nc3ccc(N(C)C)cc3)n2)s1`, for which the IC50 amounted to 1200 nM.
Still for that read-out and setting: the figure for `CCC(=O)Nc1nc(C)c(-c2csc(Nc3cccc([N+](=O)[O-])c3)n2)s1` is 1000 nM; for `CCOc1ccccc1Nc1nc(-c2sc(NC(=O)CC)nc2C)cs1` it is 600 nM.
On to `CCC(=O)Nc1nc(C)c(-c2csc(Nc3cccc(C(=O)O)c3)n2)s1`, for which the IC50 came out at 1700 nM.
The same measure, in the same setting: the figure for `Cc1nc(N)sc1-c1csc(Nc2ccc(S(N)(=O)=O)cc2)n1` is 1400 nM.
Same read-out and setting: in the case of `CC(=O)Nc1nc(C)c(-c2csc(Nc3ccc(Br)cc3)n2)s1` it was 1000 nM.
On to `CN1c2ccc(S(C)(=O)=O)cc2SC1NC(=O)/C=C/c1ccc(F)cc1` (stereo not drawn), for which the IC50 was 800 nM.
Still for that read-out and setting: in the case of `CC(=O)Nc1nc(C)c(-c2csc(Nc3cccc(C)c3)n2)s1` it was 900 nM; in that of `CC(=O)Nc1nc(C)c(-c2csc(Nc3ccc([N+](=O)[O-])cc3)n2)s1`, 10000 nM; in that of `CCOc1ccccc1Nc1nc(-c2sc(NC(C)=O)nc2C)cs1`, 1600 nM.
For `CCC(=O)Nc1nc(C)c(-c2csc(Nc3ccc(S(N)(=O)=O)cc3)n2)s1`, the IC50 is 1000 nM.
Regarding `CC(=O)Nc1nc(C)c(-c2csc(Nc3cccc(C(=O)O)c3)n2)s1`, the IC50 was determined as 1300 nM.
The same measure, in the same setting: the figure for `CC(=O)Nc1nc(C)c(-c2csc(Nc3ccccc3)n2)s1` is 1100 nM.
Still for that read-out and setting: the figure for `CC(=O)Nc1nc(C)c(-c2csc(Nc3ccc(C)cc3)n2)s1` is 1100 nM.
In the case of `CCC(=O)Nc1nc(C)c(-c2csc(Nc3ccc(O)cc3)n2)s1`, the half-inhibitory concentration (IC50) is 1600 nM.
Regarding `CCC(=O)Nc1nc(C)c(-c2csc(Nc3cccc(O)c3)n2)s1`, the IC50 stood at 1000 nM.
Still for that read-out and setting: in the case of `Cc1nc(NC(=O)c2ccccc2)sc1-c1csc(Nc2ccc(S(N)(=O)=O)cc2)n1` it was 800 nM.

For the next assay, the target named is T3, Serine/threonine-protein kinase TAO2 (Homo sapiens) (UniProt Q9UL54).
T3 sequence (whole entry): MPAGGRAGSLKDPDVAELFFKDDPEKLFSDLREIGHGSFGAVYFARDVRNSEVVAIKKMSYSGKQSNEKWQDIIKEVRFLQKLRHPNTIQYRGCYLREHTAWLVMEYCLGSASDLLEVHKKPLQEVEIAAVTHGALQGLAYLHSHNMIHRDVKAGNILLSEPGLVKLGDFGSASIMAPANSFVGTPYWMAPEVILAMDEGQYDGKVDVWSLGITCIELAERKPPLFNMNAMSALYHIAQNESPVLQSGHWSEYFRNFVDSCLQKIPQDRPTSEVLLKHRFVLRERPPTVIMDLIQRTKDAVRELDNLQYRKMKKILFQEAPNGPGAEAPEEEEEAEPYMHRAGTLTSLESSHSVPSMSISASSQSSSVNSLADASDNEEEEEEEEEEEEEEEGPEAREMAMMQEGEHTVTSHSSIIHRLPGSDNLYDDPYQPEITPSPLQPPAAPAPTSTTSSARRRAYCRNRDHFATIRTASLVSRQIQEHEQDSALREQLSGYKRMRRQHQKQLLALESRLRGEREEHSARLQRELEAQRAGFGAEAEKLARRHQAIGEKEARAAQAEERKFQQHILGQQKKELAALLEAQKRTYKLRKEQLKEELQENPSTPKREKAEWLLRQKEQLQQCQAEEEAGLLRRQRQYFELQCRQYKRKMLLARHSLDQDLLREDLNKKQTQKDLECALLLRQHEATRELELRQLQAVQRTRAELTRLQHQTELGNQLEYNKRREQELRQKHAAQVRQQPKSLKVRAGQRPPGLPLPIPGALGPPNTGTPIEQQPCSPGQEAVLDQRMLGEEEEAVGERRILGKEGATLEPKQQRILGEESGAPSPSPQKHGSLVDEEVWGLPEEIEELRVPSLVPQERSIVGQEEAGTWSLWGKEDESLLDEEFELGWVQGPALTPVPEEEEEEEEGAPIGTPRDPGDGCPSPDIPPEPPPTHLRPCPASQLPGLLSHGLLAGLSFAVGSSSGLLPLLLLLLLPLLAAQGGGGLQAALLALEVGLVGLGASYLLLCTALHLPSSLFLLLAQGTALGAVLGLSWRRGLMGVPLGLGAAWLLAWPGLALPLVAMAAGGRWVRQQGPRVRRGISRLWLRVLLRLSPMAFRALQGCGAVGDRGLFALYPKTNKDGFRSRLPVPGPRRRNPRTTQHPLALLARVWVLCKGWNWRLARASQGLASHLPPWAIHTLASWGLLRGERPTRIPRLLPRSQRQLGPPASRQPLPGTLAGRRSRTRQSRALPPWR
Description: Inhibition of TAOK2 in human U2OS cells assessed as inhibition of cellular autophagy measured as P62 accumulation at 50 uM after 24 hrs by western blot analysis. It counts as cell-based. Put shortly:
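GFP–LC3-expressing U2OS cells were treated for 24 h with compound at 50 µM or with DMSO alone. p62 (SQSTM1) abundance was then assessed by Western blotting as a readout of autophagic degradation.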
Turning to `O=C(Nc1cccc(-c2nc3ccccc3c(=O)o2)c1)c1ccccc1Br`, the inhibition result is “Active”.

A further assay has as its target T3, Serine/threonine-protein kinase TAO2 (Homo sapiens). Description: Inhibition of TAOK2 in human U2OS cells assessed as inhibition of cellular autophagy measured as GFP-LC3 accumulation at 50 uM after 24 hrs by flow cytometric analysis. It counts as cell-based. Put shortly:
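U2OS cells stably expressing GFP–LC3 were exposed to compound at 50 µM in the medium for 24 h. GFP fluorescence was read by flow cytometry. The median value from 20,000 cells per condition was normalized to DMSO vehicle within each experiment. Data are mean + SD of >2 independent experiments, compared with vehicle by unpaired t test.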
`O=C(Nc1cccc(-c2nc3ccccc3c(=O)o2)c1)c1ccccc1Br`: the inhibition result is “Active”.
On the same count and under the same terms, the entry for `COc1ccc(O)c(/C=C2/SC(=S)NC2=O)c1` is “Active”; for `CO/C1=C\C(C)=C\[C@@H](C)[C@@H](O)[C@@H](C)C/C(C)=C/C=C/[C@H](OC)[C@@H]([C@@H](C)[C@@H](O)[C@H](C)[C@@]2(O)C[C@@H](O)[C@H](C)[C@@H](C(C)C)O2)OC1=O` it is “Active”.
